{"source": "ChEMBL document CHEMBL1123582", "about": "“Substituted 2-(2-hydroxyphenyl)benzimidazoles as potential agents for the control of periodontal diseases” (1987)", "key": {"Actinomyces viscosus [1]": {"system": "Actinomyces viscosus", "assay": "Evaluated for the in vitro minimum bactericidal concentration (MBC) against periopathogenic Actinomycetes viscosus bacteria.", "type": "functional", "method_in_brief": "(§1)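 Tested against A. viscosus M100-2000, maintained in Trypticase Soy Broth with excess CaCO3, by tube dilution. EtOH or Me2SO stocks (1 mg/100 μL) were diluted at least 100-fold into 3-fold dilution series in Bacto Anaerobe broth. Tubes were seeded with 50 μL of 10⁸ cfu/mL log-phase culture and held at 37 °C in an anaerobic chamber (5% CO2, 10% H2, 85% Ar). Values are in μg/mL, consistent in triplicate.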"}, "[2]": {"system": "Aggregatibacter actinomycetemcomitans", "assay": "Evaluated for the in vitro minimum bactericidal concentration (MBC) against periopathogenic Actinobacillus actinomycetemcommitans bacteria; NE means not effective", "type": "functional, organism-based", "method_in_brief": "(§2)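 Tube dilution test against A. actinomycetemcomitans Y4, kept in Trypticase Soy Broth with excess CaCO3. Compound stocks of 1 mg/100 μL EtOH or Me2SO were diluted at least 100-fold into 3-fold series in Bacto Anaerobe broth. Each tube got 50 μL of log-phase inoculum at 10⁸ cfu/mL and was incubated at 37 °C under anaerobic 5% CO2/10% H2/85% Ar. Values are μg/mL, consistent across triplicates.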"}, "Porphyromonas gingivalis [3]": {"system": "Porphyromonas gingivalis", "assay": "Evaluated for the in vitro minimum bactericidal concentration (MBC) against periopathogenic Bacteroides gingivalis bacteria", "type": "functional", "method_in_brief": "(§3)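 B. gingivalis 381, maintained in Trypticase Soy Broth plus excess CaCO3, was assayed by tube dilution. Stocks of 1 mg/100 μL in EtOH or Me2SO were diluted 100-fold or more to give 3-fold dilutions in Bacto Anaerobe broth. Inoculum was 50 μL of log-phase culture at 10⁸ cfu/mL, with incubation at 37 °C anaerobically (5% CO2/10% H2/85% Ar). Concentrations are μg/mL, consistent for triplicate assays.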"}, "[4]": {"system": "Aggregatibacter actinomycetemcomitans", "assay": "Evaluated for the in vitro minimum bactericidal concentration (MBC) against periopathogenic Actinobacillus actinomycetemcommitans bacteria", "type": "functional", "method_in_brief": "as §2"}, "Actinomyces viscosus [5]": {"system": "Actinomyces viscosus", "assay": "Evaluated for the in vitro minimum bactericidal concentration (MBC) against periopathogenic Actinomycetes viscosus bacteria", "type": "functional", "method_in_brief": "as §1"}, "Actinomyces viscosus [6]": {"system": "Actinomyces viscosus", "assay": "Evaluated for the in vitro minimum bactericidal concentration (MBC) against periopathogenic Actinomycetes viscosus bacteria; NE means not effective", "type": "functional, organism-based", "method_in_brief": "as §1"}, "Porphyromonas gingivalis [7]": {"system": "Porphyromonas gingivalis", "assay": "Evaluated for the in vitro minimum bactericidal concentration (MBC) against periopathogenic Bacteroides gingivalis bacteria; NE means not effective", "type": "functional, organism-based", "method_in_brief": "as §3"}, "Actinomyces viscosus [8]": {"system": "Actinomyces viscosus", "assay": "Evaluated for the in vitro minimum bactericidal concentration (MBC) against periopathogenic Actinomycetes viscosus bacteria;NE means not effective", "type": "functional, organism-based", "method_in_brief": "as §1"}}, "note": "Active and inactive are the calls of the source. The calls are words filed in the database; no cut-off is given here.", "data": [{"smiles": "CCCCC(=O)c1ccc(O)c(-c2nc3cc(C(F)(F)F)ccc3[nH]2)c1", "values": [{"measurement": "MBC", "setting": "Actinomyces viscosus [1]", "result": 0.5, "unit": "µg/mL"}, {"measurement": "MBC", "setting": "[2]", "result": "inactive"}, {"measurement": "MBC", "setting": "Porphyromonas gingivalis [3]", "result": 0.5, "unit": "µg/mL"}]}, {"smiles": "Oc1c(Br)cc(Br)cc1-c1nc2cc(C(F)(F)F)ccc2[nH]1", "values": [{"measurement": "MBC", "setting": "[4]", "result": 1, "unit": "µg/mL"}, {"measurement": "MBC", "setting": "Actinomyces viscosus [5]", "result": 0.1, "unit": "µg/mL"}, {"measurement": "MBC", "setting": "Porphyromonas gingivalis [3]", "result": 0.05, "unit": "µg/mL"}]}, {"smiles": "O=C(Nc1ccc(Br)cc1)c1cc(Br)cc(Br)c1O", "note": "[TRIBROMSALAN]", "values": [{"measurement": "MBC", "setting": "[4]", "result": 0.5, "unit": "µg/mL"}, {"measurement": "MBC", "setting": "Actinomyces viscosus [5]", "result": 1, "unit": "µg/mL"}, {"measurement": "MBC", "setting": "Porphyromonas gingivalis [3]", "result": 0.05, "unit": "µg/mL"}]}, {"smiles": "CCCCCCC(=O)c1ccc(O)c(-c2nc3cc(Cl)ccc3[nH]2)c1", "values": [{"measurement": "MBC", "setting": "[2]", "result": "inactive"}, {"measurement": "MBC", "setting": "Actinomyces viscosus [6]", "result": "inactive"}, {"measurement": "MBC", "setting": "Porphyromonas gingivalis [7]", "result": "inactive"}]}, {"smiles": "CCCCCCC(=O)c1ccc(O)c(-c2nc3cc(C(F)(F)F)ccc3[nH]2)c1", "values": [{"measurement": "MBC", "setting": "[2]", "result": "inactive"}, {"measurement": "MBC", "setting": "Actinomyces viscosus [5]", "result": 0.5, "unit": "µg/mL"}, {"measurement": "MBC", "setting": "Porphyromonas gingivalis [3]", "result": 0.05, "unit": "µg/mL"}]}, {"smiles": "Oc1c(Br)cc(Br)cc1-c1nc2cc(Cl)ccc2[nH]1", "values": [{"measurement": "MBC", "setting": "[4]", "result": 5, "unit": "µg/mL"}, {"measurement": "MBC", "setting": "Actinomyces viscosus [5]", "result": 0.5, "unit": "µg/mL"}, {"measurement": "MBC", "setting": "Porphyromonas gingivalis [3]", "result": 0.05, "unit": "µg/mL"}]}, {"smiles": "CCCCCCCC(=O)c1ccc(O)c(-c2nc3cc(Cl)ccc3[nH]2)c1", "values": [{"measurement": "MBC", "setting": "Actinomyces viscosus [6]", "result": "inactive"}]}, {"smiles": "CCCCCCCCC(=O)c1ccc(O)c(-c2nc3cc(C(F)(F)F)ccc3[nH]2)c1", "values": [{"measurement": "MBC", "setting": "Actinomyces viscosus [5]", "result": 0.5, "unit": "µg/mL"}, {"measurement": "MBC", "setting": "Porphyromonas gingivalis [3]", "result": 0.1, "unit": "µg/mL"}]}, {"smiles": "N=C(NCCCCCCNC(=N)NC(=N)Nc1ccc(Cl)cc1)NC(=N)Nc1ccc(Cl)cc1", "note": "[CHLORHEXIDINE]", "values": [{"measurement": "MBC", "setting": "[4]", "result": 0.5, "unit": "µg/mL"}, {"measurement": "MBC", "setting": "Actinomyces viscosus [5]", "result": 0.5, "unit": "µg/mL"}, {"measurement": "MBC", "setting": "Porphyromonas gingivalis [3]", "result": 0.05, "unit": "µg/mL"}]}, {"smiles": "CCCCCCCC(=O)c1ccc(O)c(-c2nc3cc(C(F)(F)F)ccc3[nH]2)c1", "values": [{"measurement": "MBC", "setting": "[2]", "result": "inactive"}, {"measurement": "MBC", "setting": "Actinomyces viscosus [5]", "result": 0.5, "unit": "µg/mL"}, {"measurement": "MBC", "setting": "Porphyromonas gingivalis [3]", "result": 0.5, "unit": "µg/mL"}]}, {"smiles": "CCCCCCCCC(=O)c1ccc(O)c(-c2nc3cc([N+](=O)[O-])ccc3[nH]2)c1", "values": [{"measurement": "MBC", "setting": "[2]", "result": "inactive"}, {"measurement": "MBC", "setting": "Actinomyces viscosus [6]", "result": "inactive"}, {"measurement": "MBC", "setting": "Porphyromonas gingivalis [7]", "result": "inactive"}]}, {"smiles": "CCCCCCC(=O)c1ccc(O)c(-c2nc3cc(C)ccc3[nH]2)c1", "values": [{"measurement": "MBC", "setting": "[2]", "result": "inactive"}, {"measurement": "MBC", "setting": "Actinomyces viscosus [6]", "result": "inactive"}, {"measurement": "MBC", "setting": "Porphyromonas gingivalis [7]", "result": "inactive"}]}, {"smiles": "CN(C)[C@@H]1C(O)=C(C(N)=O)C(=O)[C@@]2(O)C(O)=C3C(=O)c4c(O)cccc4[C@@](C)(O)[C@H]3C[C@@H]12", "note": "[TETRACYCLINE]", "values": [{"measurement": "MBC", "setting": "[4]", "result": 0.5, "unit": "µg/mL"}, {"measurement": "MBC", "setting": "Actinomyces viscosus [5]", "result": 0.5, "unit": "µg/mL"}, {"measurement": "MBC", "setting": "Porphyromonas gingivalis [3]", "result": 0.05, "unit": "µg/mL"}]}, {"smiles": "CCCC(=O)c1ccc(O)c(-c2nc3cc(C(F)(F)F)ccc3[nH]2)c1", "values": [{"measurement": "MBC", "setting": "[4]", "result": 5, "unit": "µg/mL"}, {"measurement": "MBC", "setting": "Actinomyces viscosus [5]", "result": 0.5, "unit": "µg/mL"}, {"measurement": "MBC", "setting": "Porphyromonas gingivalis [3]", "result": 0.05, "unit": "µg/mL"}]}, {"smiles": "Cc1ccc2[nH]c(-c3ccccc3O)nc2c1", "values": [{"measurement": "MBC", "setting": "[4]", "result": 1, "unit": "µg/mL"}, {"measurement": "MBC", "setting": "Actinomyces viscosus [6]", "result": "inactive"}, {"measurement": "MBC", "setting": "Porphyromonas gingivalis [3]", "result": 1, "unit": "µg/mL"}]}, {"smiles": "CCCCCCCCCC(=O)c1ccc(O)c(-c2nc3cc(C(F)(F)F)ccc3[nH]2)c1", "values": [{"measurement": "MBC", "setting": "[2]", "result": "inactive"}, {"measurement": "MBC", "setting": "Actinomyces viscosus [6]", "result": "inactive"}, {"measurement": "MBC", "setting": "Porphyromonas gingivalis [7]", "result": "inactive"}]}, {"smiles": "CCCCCCCCC(=O)c1ccc(O)c(-c2nc3cc(Cl)ccc3[nH]2)c1", "values": [{"measurement": "MBC", "setting": "[2]", "result": "inactive"}, {"measurement": "MBC", "setting": "Actinomyces viscosus [6]", "result": "inactive"}, {"measurement": "MBC", "setting": "Porphyromonas gingivalis [7]", "result": "inactive"}]}, {"smiles": "Oc1ccccc1-c1nc2cc(C(F)(F)F)ccc2[nH]1", "values": [{"measurement": "MBC", "setting": "[2]", "result": "inactive"}, {"measurement": "MBC", "setting": "Actinomyces viscosus [8]", "result": "inactive"}, {"measurement": "MBC", "setting": "Porphyromonas gingivalis [3]", "result": 50, "unit": "µg/mL"}]}, {"smiles": "CCCCCCCCC(=O)c1ccc(O)c(-c2nc3cc(C)ccc3[nH]2)c1", "values": [{"measurement": "MBC", "setting": "[2]", "result": "inactive"}, {"measurement": "MBC", "setting": "Actinomyces viscosus [5]", "result": 10, "unit": "µg/mL"}]}, {"smiles": "CCCCCC(=O)c1ccc(O)c(-c2nc3cc(C(F)(F)F)ccc3[nH]2)c1", "values": [{"measurement": "MBC", "setting": "[2]", "result": "inactive"}, {"measurement": "MBC", "setting": "Actinomyces viscosus [5]", "result": 0.5, "unit": "µg/mL"}, {"measurement": "MBC", "setting": "Porphyromonas gingivalis [3]", "result": 0.1, "unit": "µg/mL"}]}]}
